Published values collected from several papers.
Lines come from different studies, so protocols differ.
Target: Tyrosine-protein kinase Lyn (LYN, Homo sapiens, UniProt P07948)

`CC(C)c1ccc(NC(=O)c2cccs2)c(-c2nc3ccccc3[nH]c2=O)c1` gave an activity vs control of 83% (enzyme activity, inhibitor; 1 µM).
`O=C1c2ccccc2-c2n[nH]c3cccc1c23` gave an activity vs control of 97% (enzyme activity, inhibitor; 0.5 µM).
For `Cn1c2c(c3ccccc31)C(C#N)C(C)(C)NC2=O` (stereo not drawn), the ΔTm was 0 °C (thermal stability, DSF; 10 µM).
For `CN(C)C(=O)Cn1cc(-c2nc(C3(c4ccc(-c5cnc(N)nc5)cc4)CC3)no2)cn1`, the remaining binding was 79% (cell-free assay, competition with immobilised ligand; 1 µM).
For `Cn1c2c(c3ccc(Cl)c(Cl)c31)C(C#N)C1(CCNCC1)NC2=O` (racemic), the ΔTm was 0.2 °C (thermal stability, DSF; 10 µM).
For `Cc1ccc(-n2nc(C(C)(C)C)cc2NC(=O)Nc2ccc(OCCN3CCOCC3)c3ccccc23)cc1`, the inhibition was 81% (enzyme activity, inhibitor; 10 µM).
`N#CC1(c2ccccn2)CCN(Cc2cc(C(=O)N3CCCC3)c(=O)n3ccccc23)CC1` has a remaining binding of 99% (cell-free assay, competition with immobilised ligand; 1 µM).
The remaining activity of `O=C(Nc1cnn(-c2csc(C(=O)NC3COC3)c2)c1)Nc1c(F)cccc1Cl` is reported as 95.3% (enzyme activity, inhibitor; 5 µM).
The remaining activity of `COc1cc(Cl)c(C(=O)N[C@@H](CN[C@H]2CC[C@@H](N)CC2)Cc2ccc(C#N)cc2)cc1-c1ccc(CN[C@H](C)c2ccc(C)cc2)o1` is reported as 90% (enzyme activity, inhibitor; 1 µM).
For `CCN(CC)CCNC(=O)c1c(C)[nH]c(/C=C2\C(=O)Nc3ccc(F)cc32)c1C`, the inhibition was 98% (enzyme activity, inhibitor; 10 µM).
With `CCCOc1ccc(OC)c(F)c1C(=O)c1ccc(C(=O)N[C@@H]2CNC[C@H]2NC(=O)c2ccc3[nH]ncc3c2)cc1` the remaining activity was 39% (enzyme activity, inhibitor; 10 µM).
`O=c1c2ccccc2[nH]c(=S)n1CCN1CCC(=C(c2ccc(F)cc2)c2ccc(F)cc2)CC1` gave a remaining activity of 108% (enzyme activity, inhibitor; 0.5 µM).
The remaining activity of `Cc1cnc(NC2CCOCC2)nc1-n1cnc(C(=O)NC(CN)c2cc(F)cc(Cl)c2)c1` (stereo not drawn) is reported as 84% (enzyme activity, inhibitor, radiometric; 1 µM).
The inhibition of `CNCc1ccc(-c2cc(-c3nc(-c4ccc(S(=O)(=O)C(C)C)cc4)cnc3N)on2)cc1` is reported as 53% (enzyme activity, inhibitor; 2 µM).
For `O=C(NC[C@@H]1[C@H]2CN(C(=O)OCc3cc(C(F)(F)F)cc(C(F)(F)F)c3)C[C@@H]12)c1ccc2[nH]nnc2c1`, the remaining binding was 100% (cell-free assay, competition with immobilised ligand; 1 µM).
For `Cn1c2c(Cl)c(Cl)ccc2c2cc[nH]c(=O)c21`, the ΔTm was 0 °C (thermal stability, DSF; 10 µM).
For `CS(=O)(=O)c1cc(C2(NC(=O)c3cncc4c3cnn4-c3ccc(F)cc3)CC2)ccn1`, the remaining binding was 100% (cell-free assay, competition with immobilised ligand; 1 µM).
The remaining activity of `Cc1ccc(Nc2nccc(N(C)c3ccc4c(C)n(C)nc4c3)n2)cc1S(N)(=O)=O` is reported as 52.1% (enzyme activity, inhibitor; 0.5 µM).
